Experimental data from ChEMBL document CHEMBL1667802, “1H-imidazo[4,5-c]pyridine-4-carbonitrile as cathepsin S inhibitors: separation of desired cellular activity from undesired tissue accumulation through optimization of basic nitrogen pka” (Bioorg Med Chem Lett, 2011).

Tests used:
Cathepsin S [1] = molecular target: T1, Cathepsin S (Homo sapiens, UniProt P25774); assay: Inhibition of cathepsin S in human JY cells assessed as accumulation of lip10 by Western blot analysis; type: cell-based
Cathepsin B = Cathepsin B (Homo sapiens, UniProt P07858); assay: Inhibition of human cathepsin B
Cathepsin S [2] = molecular target: T1, Cathepsin S; assay: Inhibition of human cathepsin S
Cathepsin L2 = molecular target: T2, Cathepsin L2 (Homo sapiens, UniProt O60911); assay: Inhibition of human cathepsin V
T2 sequence (O60911 whole entry): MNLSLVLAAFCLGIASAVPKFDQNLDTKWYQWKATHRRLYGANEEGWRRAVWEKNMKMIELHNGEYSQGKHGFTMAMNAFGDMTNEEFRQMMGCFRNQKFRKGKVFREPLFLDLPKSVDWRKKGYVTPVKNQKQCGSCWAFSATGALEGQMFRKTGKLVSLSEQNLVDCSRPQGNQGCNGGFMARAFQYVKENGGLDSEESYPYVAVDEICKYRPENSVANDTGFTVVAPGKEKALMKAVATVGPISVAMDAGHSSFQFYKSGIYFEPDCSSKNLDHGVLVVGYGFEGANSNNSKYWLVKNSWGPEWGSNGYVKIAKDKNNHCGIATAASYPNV

Procathepsin L = Procathepsin L (Homo sapiens, UniProt P07711); assay: Inhibition of human cathepsin L
Procathepsin L, sequence (P07711 whole entry): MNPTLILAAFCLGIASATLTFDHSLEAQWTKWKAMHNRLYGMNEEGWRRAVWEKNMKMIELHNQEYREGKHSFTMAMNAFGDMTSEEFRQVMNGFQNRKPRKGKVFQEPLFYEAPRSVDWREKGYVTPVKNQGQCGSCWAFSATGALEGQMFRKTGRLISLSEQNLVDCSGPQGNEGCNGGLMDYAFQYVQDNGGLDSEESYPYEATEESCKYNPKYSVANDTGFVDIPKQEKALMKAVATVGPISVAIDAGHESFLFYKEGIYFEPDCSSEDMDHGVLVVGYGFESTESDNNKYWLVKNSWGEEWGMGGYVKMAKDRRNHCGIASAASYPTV

Liver microsomes [3] = assay: Stability in Sprague-Dawley rat liver microsome; type: ADME
Liver microsomes [4] = assay: Stability in human liver microsome; type: ADME
[5] = Stability in C57 mouse liver microsome; type: ADME; conditions: microsomes
Cathepsin K = molecular target: T3, Cathepsin K (Homo sapiens, UniProt P43235); assay: Inhibition of human cathepsin K
T3 sequence (P43235 whole entry): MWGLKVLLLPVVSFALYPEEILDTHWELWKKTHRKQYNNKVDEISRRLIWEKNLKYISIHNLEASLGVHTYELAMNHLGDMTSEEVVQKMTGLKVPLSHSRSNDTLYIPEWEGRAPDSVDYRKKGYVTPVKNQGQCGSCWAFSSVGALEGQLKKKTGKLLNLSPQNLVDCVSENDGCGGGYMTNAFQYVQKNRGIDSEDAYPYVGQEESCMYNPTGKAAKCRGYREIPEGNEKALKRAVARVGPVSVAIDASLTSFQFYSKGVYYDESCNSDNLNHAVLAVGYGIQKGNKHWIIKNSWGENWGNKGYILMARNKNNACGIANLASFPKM

[6] = Oral bioavailability in C57 mouse at 2 mg/kg, iv or 10 mg/kg, po; type: ADME, organism-based; conditions: in vivo
Method in brief: (§1)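 Pharmacokinetics in male C57 mice, Sprague Dawley rats and Cynomolgus monkeys. Dosing was 2 mg/kg iv and 10 mg/kg po, with oral vehicle gelatin/mannitol. Parameters reported are clearance, Vss, Cmax and oral bioavailability (F %).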

[7] = Ratio of drug level in spleen to plasma in C57BI/6 mouse at 30 mg/kg, po; type: ADME, organism-based; set-up: dose 30 mg/kg, route oral
Method in brief: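 HCl salt given by oral gavage at 30 mg/kg in 0.5% gelatin, 5% mannitol in water to C57Bl/6 mice of 18–25 g. Blood and spleen collected 2 h after dosing and total compound level measured in each. Ratio taken as total spleen over total plasma concentration.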

[8] = Cmax in cynomolgus monkey at 2 mg/kg, iv or 10 mg/kg, po; type: ADME, organism-based, Macaca fascicularis; conditions: in vivo; method in brief: as §1
[9] = Volume of distribution at steady state in C57 mouse at 2 mg/kg, iv or 10 mg/kg, po; type: ADME, organism-based; conditions: in vivo, read-out: Vdss; method in brief: as §1
Spleen = assay: Drug level in C57BI/6 mouse spleen at 30 mg/kg, po; type: ADME, organism-based; set-up: dose 30 mg/kg, route oral; conditions: in vivo, read-out: Drug uptake
[10] = Clearance in cynomolgus monkey at 2 mg/kg, iv or 10 mg/kg, po; type: ADME, organism-based, Macaca fascicularis; conditions: in vivo; method in brief: as §1
[11] = Volume of distribution at steady state in cynomolgus monkey at 2 mg/kg, iv or 10 mg/kg, po; type: ADME, organism-based, Macaca fascicularis; conditions: in vivo, read-out: Vdss; method in brief: as §1
[12] = Cmax in Sprague-Dawley rat at 2 mg/kg, iv or 10 mg/kg, po; type: ADME, organism-based; conditions: in vivo; method in brief: as §1
Plasma = assay: Drug level in C57BI/6 mouse plasma at 30 mg/kg, po; type: ADME, organism-based; set-up: dose 30 mg/kg, route oral; conditions: in vivo
Cathepsin S [13] = molecular target: Cathepsin S (Mus musculus, UniProt O70370); assay: Inhibition of mouse cathepsin S
Cathepsin S (Mus musculus, UniProt O70370), sequence (O70370 whole entry): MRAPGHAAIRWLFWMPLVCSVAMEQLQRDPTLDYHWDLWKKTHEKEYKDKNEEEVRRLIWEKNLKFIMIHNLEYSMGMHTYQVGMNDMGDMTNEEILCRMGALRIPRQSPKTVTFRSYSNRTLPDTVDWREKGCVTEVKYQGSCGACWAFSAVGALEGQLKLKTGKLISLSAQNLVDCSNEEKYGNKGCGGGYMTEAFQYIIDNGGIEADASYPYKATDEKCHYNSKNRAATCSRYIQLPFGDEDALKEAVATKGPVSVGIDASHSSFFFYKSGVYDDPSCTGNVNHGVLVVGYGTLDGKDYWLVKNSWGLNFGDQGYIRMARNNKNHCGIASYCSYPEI

[14] = Oral bioavailability in cynomolgus monkey at 2 mg/kg, iv or 10 mg/kg, po; type: ADME, organism-based, Macaca fascicularis; conditions: in vivo; method in brief: as §1
[15] = Volume of distribution at steady state in Sprague-Dawley rat at 2 mg/kg, iv or 10 mg/kg, po; type: ADME, organism-based; conditions: in vivo, read-out: Vdss; method in brief: as §1
[16] = Clearance in C57 mouse at 2 mg/kg, iv or 10 mg/kg, po; type: ADME, organism-based; conditions: in vivo; method in brief: as §1
[17] = Oral bioavailability in Sprague-Dawley rat at 2 mg/kg, iv or 10 mg/kg, po; type: ADME, organism-based; conditions: in vivo; method in brief: as §1
[18] = Clearance in Sprague-Dawley rat at 2 mg/kg, iv or 10 mg/kg, po; type: ADME, organism-based; conditions: in vivo; method in brief: as §1
[19] = Dissociation constant, pKa of the compound; type: physicochemical
[20] = Cmax in C57 mouse at 2 mg/kg, iv or 10 mg/kg, po; type: ADME, organism-based; conditions: in vivo; method in brief: as §1
[21] = Drug level in C57BI/6 mouse plasma at 30 mg/kg, po after 4 hrs; type: ADME, organism-based; set-up: dose 30 mg/kg, route oral
[22] = Ratio of drug level in spleen to plasma in C57BI/6 mouse at 30 mg/kg, po after 4 hrs; type: ADME, organism-based; set-up: dose 30 mg/kg, route oral
Method in brief: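 Male or female unspecified 18–25 g C57Bl/6 mice received the HCl salt at 30 mg/kg by oral gavage in 0.5% gelatin, 5% mannitol in water. Blood and spleen were collected after dosing and total compound levels measured. The spleen/plasma ratio was taken from total spleen and total plasma concentrations (nM).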

[23] = Drug level in C57BI/6 mouse spleen at 30 mg/kg, po after 4 hrs; type: ADME, organism-based; set-up: dose 30 mg/kg, route oral; conditions: read-out: Drug uptake

T1 sequence (P25774 whole entry): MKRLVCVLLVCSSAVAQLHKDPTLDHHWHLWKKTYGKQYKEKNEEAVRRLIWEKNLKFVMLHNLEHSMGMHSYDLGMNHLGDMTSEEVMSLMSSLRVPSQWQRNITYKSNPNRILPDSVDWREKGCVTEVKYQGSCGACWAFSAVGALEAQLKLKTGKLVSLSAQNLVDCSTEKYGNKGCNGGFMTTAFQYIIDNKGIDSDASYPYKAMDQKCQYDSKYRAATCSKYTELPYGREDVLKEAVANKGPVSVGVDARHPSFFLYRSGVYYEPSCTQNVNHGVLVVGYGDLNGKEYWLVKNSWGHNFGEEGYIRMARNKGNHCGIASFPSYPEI

IC50 (Cathepsin S [1]) [nM] | IC50 (Cathepsin B) [nM] | IC50 (Cathepsin S [2]) [nM] | IC50 (Cathepsin L2) [nM] | IC50 (Procathepsin L) [nM] | IC50 (Cathepsin K) [nM] | Kp [7] | concentration (Spleen) [µM] | concentration (Plasma) [µM] | pKa [19] | Structure (SMILES) | other results
10 | > 10000 | 7.9 | > 10000 | > 10000 |  |  |  |  |  | CN1CCC(CCOc2ccc(-c3cc4c(ncn4C)c(C#N)n3)cc2C(F)(F)F)CC1 | 
 | > 10000 |  | > 10000 | > 10000 |  |  |  |  |  | Cn1cnc2c(C#N)nc(-c3ccc(OCCC4CCNCC4)c(C(F)(F)F)c3)cc21 | Stability (Liver microsomes [3]): Stable; Stability (Liver microsomes [4]): Stable; Stability [5]: Stable
353 | > 10000 | 27 | > 10000 | > 10000 | 2340 |  |  |  |  | Cn1cnc2c(C#N)nc(-c3ccc(OCCC4CCN(S(C)(=O)=O)CC4)c(C(F)(F)F)c3)cc21 | 
39 | > 10000 | 7.9 | > 10000 | > 10000 | 708 | 1.9 | 12.5 | 6.61 | 6.3 | Cn1cnc2c(C#N)nc(-c3ccc(OCCC4CCN(Cc5ncco5)CC4)c(C(F)(F)F)c3)cc21 | bioavailability [6]: 112%; Cmax [8]: 234 ng/mL; Vd [9]: 1.48 L/kg; clearance [10]: 10 mL/min/kg; Vd [11]: 0.6 L/kg; Cmax [12]: 9.64 ng/mL; IC50 (Cathepsin S [13]): 1.6 nM; bioavailability [14]: 9%; Vd [15]: 2.43 L/kg; clearance [16]: 13.9 mL/min/kg; bioavailability [17]: 3.6%; clearance [18]: 73.8 mL/min/kg; Cmax [20]: 3160 ng/mL
22 | > 10000 |  | > 10000 | > 10000 | 407 | 11.4 | 11.7 | 1.03 | 7.5 | CN(C)C(=O)CN1CCC(CCOc2ccc(-c3cc4c(ncn4C)c(C#N)n3)cc2C(F)(F)F)CC1 | bioavailability [6]: 62%; Vd [9]: 6.17 L/kg; Cmax [12]: 13.4 ng/mL; Vd [15]: 9.8 L/kg; clearance [16]: 79.4 mL/min/kg; bioavailability [17]: 8.93%; clearance [18]: 93.5 mL/min/kg; Cmax [20]: 296 ng/mL
123 | > 10000 | 14.1 | > 10000 | > 10000 | 813 | 2.9 | 18.2 | 6.37 | 5.6 | Cc1nnc(CN2CCC(CCOc3ccc(-c4cc5c(ncn5C)c(C#N)n4)cc3C(F)(F)F)CC2)o1 | 
 | > 10000 |  | > 10000 | > 10000 |  |  |  |  |  | CN(C)CCCOc1ccc(-c2cc3c(ncn3C)c(C#N)n2)cc1C(F)(F)F | concentration at 4 h [21]: 0.094 µM; Kp at 4 h [22]: 26; concentration at 4 h [23]: 2.43 µM
12 | > 10000 | 3.3 | > 10000 | > 10000 | 288 | 5.8 | 19.6 | 3.4 | 7.9 | Cc1noc(C)c1CN1CCC(CCOc2ccc(-c3cc4c(ncn4C)c(C#N)n3)cc2C(F)(F)F)CC1 | 
 | > 10000 |  | > 10000 | > 10000 |  | 51 | 4.57 | 0.09 |  | CCN1CCN(CCCOc2ccc(-c3cc4c(ncn4C)c(C#N)n3)cc2C(F)(F)F)CC1 | 
235 | > 10000 | 13 | > 10000 | > 10000 | 1910 |  |  |  |  | CC(=O)N1CCC(CCOc2ccc(-c3cc4c(ncn4C)c(C#N)n3)cc2C(F)(F)F)CC1 | 
294 | > 10000 | 18.6 | > 10000 | > 10000 | 1150 | 0.7 | 4.09 | 5.66 | 5.3 | Cc1noc(CN2CCC(CCOc3ccc(-c4cc5c(ncn5C)c(C#N)n4)cc3C(F)(F)F)CC2)n1 | 
